For seven compounds, IC50, inhibition and Activity results are on record in ChEMBL document CHEMBL4765437, “Design, synthesis and biological evaluation of pyrazolo[3,4-d]pyrimidine-based protein kinase D inhibitors” (Eur J Med Chem, 2020).

Active and inactive are the calls of the source. No cut-off for these calls is given here.

A short description of experiment [1]: Antiproliferative activity against human DND41 cells assessed as reduction in cell viability incubated for 72 hrs by IncuCyte live-cell automated imaging analysis. To be noted: DND41, 72 h.
Experiment [2] relates to Z-138. The experiment can be described thus: Antiproliferative activity against human Z138 cells assessed as reduction in cell viability incubated for 72 hrs by IncuCyte live-cell automated imaging analysis. To be noted: Z-138, 72 h.
Experiment [3] addresses Calcium/calmodulin-dependent protein kinase type II subunit alpha (Homo sapiens) (UniProt Q9UQM7). The experiment can be described thus: Inhibition of recombinant human full-length N-terminal GST-fused CaMK2alpha (1 to 478 residues) expressed in baculovirus expression system at 1 to 10 uM using Syntide-2 peptide as substrate measured after 10 mins by [gamma-32P]ATP by scintillation counting method. Conditions: dose 1-10 µM. An outline of the steps:
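Radiometric kinase assay in 40 µL: 50 mM Tris-HCl pH 7.4, 10 mM MgCl2, 2 mM CaCl2, calmodulin, 50 ng CAMKIIα, 2 µg Syntide-2 substrate, 25 µM ATP plus 2 µCi [γ-32P]ATP, with compounds at the indicated concentrations.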

Experiment [4] concerns the target T1, Serine/threonine-protein kinase D3 (Homo sapiens, UniProt O94806).
T1 sequence (O94806 whole entry): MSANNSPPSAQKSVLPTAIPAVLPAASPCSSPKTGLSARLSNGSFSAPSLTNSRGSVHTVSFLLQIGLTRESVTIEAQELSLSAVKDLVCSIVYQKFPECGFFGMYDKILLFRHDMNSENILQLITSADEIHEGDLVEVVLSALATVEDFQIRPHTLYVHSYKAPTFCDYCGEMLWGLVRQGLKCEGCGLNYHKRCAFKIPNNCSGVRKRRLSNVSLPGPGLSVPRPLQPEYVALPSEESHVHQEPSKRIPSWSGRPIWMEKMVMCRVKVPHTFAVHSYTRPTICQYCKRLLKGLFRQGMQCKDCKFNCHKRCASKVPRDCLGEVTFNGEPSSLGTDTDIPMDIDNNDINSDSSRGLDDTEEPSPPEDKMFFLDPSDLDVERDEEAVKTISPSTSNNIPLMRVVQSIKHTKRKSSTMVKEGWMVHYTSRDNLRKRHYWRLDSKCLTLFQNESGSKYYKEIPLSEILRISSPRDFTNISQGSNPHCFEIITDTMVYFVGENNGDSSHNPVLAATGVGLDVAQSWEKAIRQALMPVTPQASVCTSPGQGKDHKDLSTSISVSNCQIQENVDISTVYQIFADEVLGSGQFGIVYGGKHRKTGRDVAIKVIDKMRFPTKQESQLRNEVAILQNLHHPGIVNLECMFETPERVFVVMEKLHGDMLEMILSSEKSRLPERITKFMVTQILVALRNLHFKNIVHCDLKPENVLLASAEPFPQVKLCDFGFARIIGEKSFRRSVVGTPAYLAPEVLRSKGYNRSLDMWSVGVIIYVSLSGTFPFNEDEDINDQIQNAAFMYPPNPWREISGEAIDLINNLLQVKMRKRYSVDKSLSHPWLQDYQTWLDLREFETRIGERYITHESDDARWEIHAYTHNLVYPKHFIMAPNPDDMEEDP
The experiment can be described thus: Inhibition of recombinant FLAG-tagged PKD3 (unknown origin) expressed in HEK293T cells using Syntide-2 as substrate measured after 15 mins by ADP-Glo assay. In general terms: In ADP-Glo the light output rises with the ADP produced.

Experiment [5] has as its target T2, Serine/threonine-protein kinase D1 (Homo sapiens, UniProt Q15139).
T2 sequence (Q15139 whole entry): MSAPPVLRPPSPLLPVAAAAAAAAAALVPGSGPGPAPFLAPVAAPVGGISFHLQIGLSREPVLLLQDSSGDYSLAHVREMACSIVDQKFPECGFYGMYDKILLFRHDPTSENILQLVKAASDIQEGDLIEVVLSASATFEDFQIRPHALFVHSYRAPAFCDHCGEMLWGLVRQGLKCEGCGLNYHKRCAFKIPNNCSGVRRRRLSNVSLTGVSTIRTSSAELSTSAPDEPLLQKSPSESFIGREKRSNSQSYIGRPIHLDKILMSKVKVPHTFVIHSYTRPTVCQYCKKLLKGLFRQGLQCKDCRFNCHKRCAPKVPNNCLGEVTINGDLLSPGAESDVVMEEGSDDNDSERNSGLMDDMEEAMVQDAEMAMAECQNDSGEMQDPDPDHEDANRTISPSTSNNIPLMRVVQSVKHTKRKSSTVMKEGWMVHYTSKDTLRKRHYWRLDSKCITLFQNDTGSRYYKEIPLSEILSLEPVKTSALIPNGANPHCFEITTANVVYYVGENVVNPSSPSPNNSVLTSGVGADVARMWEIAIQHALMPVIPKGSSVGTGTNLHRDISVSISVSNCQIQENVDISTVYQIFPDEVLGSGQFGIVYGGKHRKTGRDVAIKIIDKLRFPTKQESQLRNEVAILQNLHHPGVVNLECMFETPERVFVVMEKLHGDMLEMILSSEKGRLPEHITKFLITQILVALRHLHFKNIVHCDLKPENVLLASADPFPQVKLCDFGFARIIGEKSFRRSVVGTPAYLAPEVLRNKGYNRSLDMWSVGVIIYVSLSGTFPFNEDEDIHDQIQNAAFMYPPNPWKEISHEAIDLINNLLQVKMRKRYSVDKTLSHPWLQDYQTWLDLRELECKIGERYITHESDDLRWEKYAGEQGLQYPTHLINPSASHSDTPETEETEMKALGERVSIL
The experiment can be described thus: Inhibition of recombinant FLAG-tagged PKD1 (unknown origin) expressed in HEK293T cells using Syntide-2 as substrate measured after 15 mins by ADP-Glo assay.

Experiment [6] deals with HL-60. Description: Antiproliferative activity against human HL-60 cells assessed as reduction in cell viability incubated for 72 hrs by IncuCyte live-cell automated imaging analysis. Conditions: HL-60, 72 h.
The subject of experiment [7] is CAPAN-1. The experiment can be described thus: Antiproliferative activity against human CAPAN-1 cells assessed as reduction in cell viability incubated for 72 hrs by IncuCyte live-cell automated imaging analysis. To be noted: CAPAN-1, 72 h.
The target in experiment [8] is Protein kinase C delta type (Homo sapiens) (UniProt Q05655). The experiment can be described thus: Inhibition of recombinant human full-length N-terminal GST-fused PKCdelta (1 to 676 residues) expressed in baculovirus expression system at 1 to 10 uM using MARCKS peptide as substrate measured after 10 mins by [gamma-32P]ATP by scintillation counting method. To be noted: dose 1-10 µM. The essentials:
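Radiometric PKCδ assay: 50 mM Tris-HCl pH 7.4, 10 mM MgCl2, 4 µL phosphatidylserine/PDBu vesicle stock (dried lipids resuspended in 50 mM Tris pH 7.4 and sonicated), 50 ng PKCδ, 5 µg MARCKS peptide substrate, 25 µM ATP plus 2 µCi [γ-32P]ATP.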

Experiment [9] deals with LN-229. The experiment can be described thus: Antiproliferative activity against human LN-229 cells assessed as reduction in cell viability incubated for 72 hrs by IncuCyte live-cell automated imaging analysis. Conditions: LN-229, 72 h.
Experiment [10] relates to NCI-H460. The experiment can be described thus: Antiproliferative activity against human NCI-H460 cells assessed as reduction in cell viability incubated for 72 hrs by IncuCyte live-cell automated imaging analysis. Conditions: NCI-H460, 72 h.
The test system of experiment [11] is HCT-116. The experiment can be described thus: Antiproliferative activity against human HCT-116 cells assessed as reduction in cell viability incubated for 72 hrs by IncuCyte live-cell automated imaging analysis. To be noted: HCT-116, 72 h.
The target of experiment [12] is T3, Serine/threonine-protein kinase D2 (Homo sapiens, UniProt Q9BZL6).
T3 sequence (Q9BZL6 whole entry): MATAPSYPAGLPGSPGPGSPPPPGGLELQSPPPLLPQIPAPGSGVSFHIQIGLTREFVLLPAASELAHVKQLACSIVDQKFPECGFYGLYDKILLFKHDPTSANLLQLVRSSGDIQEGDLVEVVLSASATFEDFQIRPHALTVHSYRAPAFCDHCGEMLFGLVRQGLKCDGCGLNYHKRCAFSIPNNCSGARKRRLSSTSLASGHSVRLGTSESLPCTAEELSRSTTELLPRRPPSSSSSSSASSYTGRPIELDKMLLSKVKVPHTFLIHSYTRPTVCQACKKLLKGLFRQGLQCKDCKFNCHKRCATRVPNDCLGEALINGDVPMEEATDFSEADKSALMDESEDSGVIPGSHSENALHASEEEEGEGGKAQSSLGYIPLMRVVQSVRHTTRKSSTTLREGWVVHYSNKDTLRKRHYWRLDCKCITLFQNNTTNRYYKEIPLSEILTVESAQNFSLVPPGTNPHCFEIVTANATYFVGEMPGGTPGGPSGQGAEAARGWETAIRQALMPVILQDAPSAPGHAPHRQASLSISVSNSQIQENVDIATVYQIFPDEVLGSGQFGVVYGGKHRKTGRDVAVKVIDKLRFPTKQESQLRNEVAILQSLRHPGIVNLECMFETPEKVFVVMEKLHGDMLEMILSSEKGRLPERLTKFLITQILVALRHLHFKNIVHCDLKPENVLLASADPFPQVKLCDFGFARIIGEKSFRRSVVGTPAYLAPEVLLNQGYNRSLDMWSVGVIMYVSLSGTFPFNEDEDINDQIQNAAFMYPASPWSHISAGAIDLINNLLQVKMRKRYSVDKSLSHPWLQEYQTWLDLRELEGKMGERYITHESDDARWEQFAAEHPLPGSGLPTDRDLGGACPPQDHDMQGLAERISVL
The experiment can be described thus: Inhibition of recombinant FLAG-tagged PKD2 (unknown origin) expressed in HEK293T cells using Syntide-2 as substrate measured after 15 mins by ADP-Glo assay.

Experiment [13] has as its system K562. Description: Antiproliferative activity against human K562 cells assessed as reduction in cell viability incubated for 72 hrs by IncuCyte live-cell automated imaging analysis. To be noted: K562, 72 h.
Experiment [14] relates to PANC-1. The experiment can be described thus: Antiproliferative activity against human PANC-1 cells assessed as reduction in cell proliferation at 5 uM measured after 96 to 144 hrs by MTT assay. The format is functional, cell-based. Conditions: time 96-144 hrs. An outline of the steps:
(§1)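 PANC-1 cells at 2000 cells/well, attached 4 h, then given compound at 5 µM or 0.25% DMSO vehicle. Grown 0, 48, 96 or 144 h, then MTT at 0.5 mg/mL final for 3 h, lysis in DMSO, absorbance at 550 nm. Four experiments (n=4), mean and SEM; two-way ANOVA with Dunnett's test against DMSO.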
Background: Tetrazolium assays rely on reduction of a dye to a coloured formazan, in cell work by metabolically active cells.

For experiment [15], the system named is PANC-1. Description: Antiproliferative activity against human PANC-1 cells assessed as reduction in cell proliferation at 5 uM measured after 48 to 144 hrs by MTT assay. To be noted: time 48-144 hrs. The format is functional, cell-based. An outline of the steps: as §1

Sequence of Calcium/calmodulin-dependent protein kinase type II subunit alpha (Homo sapiens) (Q9UQM7 whole entry, the tested form may be a part): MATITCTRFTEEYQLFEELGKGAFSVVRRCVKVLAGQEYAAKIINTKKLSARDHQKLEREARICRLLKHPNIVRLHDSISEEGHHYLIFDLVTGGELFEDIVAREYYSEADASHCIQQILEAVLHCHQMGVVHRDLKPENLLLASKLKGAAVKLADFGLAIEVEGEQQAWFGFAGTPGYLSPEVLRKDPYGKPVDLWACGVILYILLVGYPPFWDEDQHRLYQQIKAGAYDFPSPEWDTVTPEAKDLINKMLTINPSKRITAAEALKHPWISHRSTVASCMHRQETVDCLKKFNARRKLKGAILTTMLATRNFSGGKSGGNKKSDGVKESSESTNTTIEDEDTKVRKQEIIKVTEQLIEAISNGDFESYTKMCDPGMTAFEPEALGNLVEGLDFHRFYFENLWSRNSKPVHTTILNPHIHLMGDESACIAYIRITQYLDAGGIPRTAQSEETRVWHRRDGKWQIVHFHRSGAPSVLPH
Sequence of Protein kinase C delta type (Homo sapiens) (Q05655 whole entry, looked up, the tested form may be a part): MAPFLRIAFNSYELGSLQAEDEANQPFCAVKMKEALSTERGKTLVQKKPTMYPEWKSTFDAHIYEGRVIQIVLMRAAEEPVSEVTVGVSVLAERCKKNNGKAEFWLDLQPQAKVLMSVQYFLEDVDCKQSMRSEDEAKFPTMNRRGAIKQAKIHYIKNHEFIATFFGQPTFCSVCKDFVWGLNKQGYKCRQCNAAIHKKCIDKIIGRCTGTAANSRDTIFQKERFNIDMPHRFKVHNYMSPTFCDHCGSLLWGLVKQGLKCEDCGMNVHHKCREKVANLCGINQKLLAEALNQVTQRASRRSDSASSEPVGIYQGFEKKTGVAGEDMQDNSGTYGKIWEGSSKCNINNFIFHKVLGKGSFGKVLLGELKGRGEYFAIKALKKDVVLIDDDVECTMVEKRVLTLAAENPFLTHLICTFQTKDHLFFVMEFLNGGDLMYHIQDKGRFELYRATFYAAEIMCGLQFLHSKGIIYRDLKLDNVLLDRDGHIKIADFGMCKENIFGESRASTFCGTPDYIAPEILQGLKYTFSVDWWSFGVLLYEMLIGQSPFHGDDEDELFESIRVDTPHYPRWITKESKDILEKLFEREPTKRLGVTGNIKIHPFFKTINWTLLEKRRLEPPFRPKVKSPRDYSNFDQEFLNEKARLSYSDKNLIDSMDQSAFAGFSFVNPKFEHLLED

For orientation: IC50 means the concentration at which inhibition is half-maximal. Consider `CC(C)(C)n1nc(-c2c[nH]c3ccccc23)c2c(N)ncnc21`, for which the IC50 in [1] is 9.8 µM; in experiment [2] it was 9.7 µM; in experiment [4], 0.108 µM; in experiment [5], 0.108 µM; in experiment [6], 7.8 µM; in experiment [7], 1.6 µM. Besides, the IC50 turned out to be 39.2 µM in experiment [9]; 4 µM in [10]; 2.5 µM in experiment [11]; 0.094 µM in experiment [12]; 3.7 µM in experiment [13]. Besides, the inhibition entry in [3] and in experiment [8] was “inactive” in each case. The result in experiment [14] was Active.
`CCOc1ccc2cc(-c3nn(CC4CCN(C)CC4)c4ncnc(N)c34)ccc2n1`: the 50% inhibitory concentration (IC50) was 35.5 µM in experiment [1]; 30.4 µM in experiment [2]; more than 100 µM in experiment [6]; more than 100 µM in experiment [7]; 45.2 µM in experiment [9]; more than 100 µM in experiment [10]. In addition, the results for the IC50 in experiment [11] and in experiment [13] were more than 55.2 µM and more than 100 µM, respectively.
With `Cn1cc(-c2nn(C(C)(C)C)c3ncnc(N)c23)c2ccccc21`, the IC50 in [1] is more than 41.4 µM; in [2], more than 38.2 µM; in [6], more than 25.6 µM; in experiment [7], 21.3 µM; in experiment [9], more than 78.3 µM; in experiment [10], 73.9 µM. Also, the concentration for half-maximal inhibition (IC50) in experiment [11] was 63 µM; in experiment [13], more than 33.7 µM.
On to `Nc1ncnc2c1c(-c1c[nH]c3ccccc13)nn2CC1CCNCC1`, for which the IC50 is 42.7 µM in experiment [1]; 35.3 µM in experiment [2]; 17.9 µM in experiment [6]; 40.7 µM in [7]; 80.6 µM in experiment [9]; more than 95.8 µM in experiment [10]. For the same compound, the IC50 in [11] and in experiment [13] was more than 100 µM each time. In addition, in experiment [15], the outcome was inactive.
With `CC(C)(CO)Cn1nc(-c2c[nH]c3ccccc23)c2c(N)ncnc21`, the IC50 is 13.1 µM in experiment [1]; 19.6 µM in [2]; 27.6 µM in experiment [6]; 4.7 µM in experiment [7]; 52.6 µM in experiment [9]; 14 µM in experiment [10]. In addition, the results for the IC50 in [11] and in [13] were 13.4 µM and 12 µM, respectively.
`CC[C@@H](N)CNc1ccnc(-c2cc(-c3cnn(C)c3)ccc2O)n1`: the half-maximal inhibitory concentration (IC50) was 1 µM in experiment [1]; 0.7 µM in [2]; 0.016 µM in experiment [5]; 1 µM in experiment [6]; 1.8 µM in experiment [7]; 0.6 µM in experiment [9]. The IC50 in experiment [10] was 1.9 µM; in experiment [11] it was 1.7 µM; in experiment [12], 0.009 µM; in experiment [13] it was 2.2 µM.
Regarding `CC(C)(C)n1nc(Cc2cccc3ccccc23)c2c(N)ncnc21`, the IC50 in experiment [1] was more than 26.1 µM; in [2] it was more than 23.7 µM; in experiment [4], 0.616 µM; in [5], 1.01 µM; in [6], 24.1 µM; in experiment [7] it was 23 µM. The IC50 in [9] was more than 100 µM; in experiment [10], more than 100 µM; in [11] it was more than 100 µM; in experiment [12], 0.786 µM; in experiment [13] it was more than 36.3 µM.
